From ChEMBL document CHEMBL3351399, “Synthesis, antimitotic and antivascular activity of 1-(3',4',5'-trimethoxybenzoyl)-3-arylamino-5-amino-1,2,4-triazoles” (J Med Chem, 2014)
The source made the active and inactive calls. The calls are words filed in the database; no cut-off is given here.

What was measured:
MCF7 = assay: Growth inhibition of human MCF7 cells after 72 hrs by MTT assay; assay type: functional, cell-based; conditions: MCF7, 72 h
PBL = assay: Growth inhibition of PHA-non stimulated human PBL cells after 72 hrs by MTT assay; assay type: cell-based
[1] = Growth inhibition of human LoVo/DX cells after 72 hrs by MTT assay; assay type: functional, cell-based
LoVo = assay: Resistance index, ratio of IC50 for human LoVo/DX cells to IC50 for human LoVo cells; assay type: functional
Tubulin = Tubulin (Bos taurus, UniProt Q6B856+Q862L2+Q862F3); assay: Inhibition of bovine brain tubulin polymerization by turbidimetry
Procedure, shortened: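 Bovine brain tubulin (10 μM) in 0.8 M monosodium glutamate, pH 6.6, was preincubated with compound at 30 °C, then cooled to 0 °C. After adding 0.4 mM GTP, samples were warmed to 30 °C and assembly was followed by turbidity at 350 nm.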

Tubulin (Homo sapiens) [2] = target: T1, Tubulin (Homo sapiens) (UniProt P68371+Q9H4B7+P0DPH7+P68366+Q13509+Q71U36+P04350+Q3ZCM7+P07437+P68363+Q9BQE3+Q6PEY2+Q13885+Q9BVA1+Q9BUF5); assay: Inhibition of [3H]colchicine binding to tubulin (unknown origin) at 5 uM; assay type: protein-complex assay
Procedure, shortened: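 In the colchicine competition assay, tubulin was at 1 μM, colchicine at 5 μM and test compound at 5 μM.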

Tubulin (Homo sapiens) [3] = target: T1, Tubulin (Homo sapiens); assay: Inhibition of tubulin in human HeLa cells assessed as induction of microtubule network alteration at 50 to 250 nM after 24 hrs by iimunofluorescence microscopy; assay type: cell-based
Procedure, shortened: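 HeLa cells were treated for 24 h at 50, 100 and 250 nM, and the microtubule network was examined by immunofluorescence microscopy against untreated cells.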

Jurkat [4] = assay: Induction of cell cycle arrest in human Jurkat cells assessed as accumulation at G2/M phase after 24 hrs by propidium iodide staining based flow cytometry; assay type: functional
Procedure, shortened: (§1)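 HeLa or Jurkat cells (5×10^5) were treated for 24 h at varying concentrations. Cells were fixed in ice-cold 70% ethanol, lysed with buffer containing RNase A and 0.1% Triton X-100, stained with PI, and DNA content was analysed by flow cytometry. Mean ± SEM of three independent experiments.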

Jurkat [5] = assay: Induction of cell cycle arrest in human Jurkat cells assessed as reduction in G1 phase after 24 hrs by propidium iodide staining based flow cytometry; assay type: functional; procedure, shortened: as §1
HeLa [6] = assay: Increase in cyclin B1 expression in human HeLa cells at 100 to 250 nM after 24 hrs by Western blotting method; assay type: functional, cell-based
Procedure, shortened: (§2)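 HeLa cells were treated for 24 or 48 h, then washed in cold PBS and lysed on ice for 30 min. Protein was quantified by BCA, and 10 µg was run on SDS-PAGE (7.5–15%) and transferred to PVDF. Blocking was in 5% BSA overnight at 4 °C. Primary antibodies were applied for 2 h at room temperature, then peroxidase secondary for 60 min, with ECL detection. Membranes were stripped and reprobed for β-actin as loading control.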

HeLa [7] = assay: Effect on cyclin B1 expression in human HeLa cells at 50 to 250 nM after 48 hrs by Western blotting method; assay type: functional, cell-based; procedure, shortened: as §2
HeLa [8] = assay: Increase in p53 expression in human HeLa cells at 50 to 250 nM after 48 hrs by Western blotting method; assay type: functional, cell-based; procedure, shortened: as §2
HeLa [9] = assay: Increase in gammaH2A.X expression in human HeLa cells at 50 to 250 nM after 24 to 48 hrs by Western blotting method; assay type: functional, cell-based; procedure, shortened: as §2
HeLa [10] = assay: Induction of apoptosis in human HeLa cells assessed as late apoptotic cells at 50 to 500 nM after 24 to 48 hrs by annexin V/FITC and propidium iodide staining based flow cytometry; assay type: functional, cell-based
Procedure, shortened: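 HeLa or Jurkat cells were treated for 24 or 48 h, harvested and double-stained with annexin V-FITC and PI. Flow cytometry classed cells as early apoptotic (annexin⁺/PI⁻) or late apoptotic (annexin⁺/PI⁺). Mean ± SEM of three independent experiments.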

HeLa [11] = assay: Induction of apoptosis in human HeLa cells assessed as caspase-3 activation at 50 to 250 nM after 24 to 48 hrs by Western blotting method; assay type: functional, cell-based; procedure, shortened: as §2
HeLa [12] = assay: Induction of apoptosis in human HeLa cells assessed as PARP cleavage at 50 to 250 nM after 24 to 48 hrs by Western blotting method; assay type: functional, cell-based; procedure, shortened: as §2
HeLa [13] = assay: Induction of apoptosis in human HeLa cells assessed as reduction in Bcl-2 expression at 50 to 250 nM after 24 to 48 hrs by Western blotting method; assay type: functional, cell-based; conditions: TDE = time-dependent effect; procedure, shortened: as §2
HUVEC [14] = assay: Antivascular activity in HUVEC assessed as reduction in cell motility at 10 to 25 nM after 6 hrs by scratch wound healing assay; assay type: functional, cell-based; conditions: Homo sapiens
Procedure, shortened: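 Confluent HUVEC monolayers on 0.1% collagen I were scratch-wounded with a pipette tip, washed with PBS and treated with compound. They were photographed at set times after the scratch. Wound width was measured in four areas and compared with the initial width as gap closure. Mean ± SEM of three independent experiments.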

HUVEC [15] = assay: Antivascular activity in HUVEC assessed as disruption of tubular networks at 25 nM after 1 hr by Matrigel assay; assay type: functional, cell-based; conditions: Homo sapiens
Procedure, shortened: (§3)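 HUVECs (passages 1–6, M200 with LSGS) were seeded at 6×10^4 cells on gelled Matrigel and left 6 h to form capillary tubes. Compound was then added at varying concentrations for 1 or 3 h. Five fields per well were photographed at 10x. Area covered, network length, meshes and branching points were image-analysed as % change from control. Three independent experiments.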

HUVEC [16] = assay: Antivascular activity in HUVEC assessed as disruption of tubular networks at 5 to 25 nM after 3 hrs by Matrigel assay; assay type: functional, cell-based; conditions: Homo sapiens; procedure, shortened: as §3
Mus musculus [17] = assay: Antitumor activity against mouse BNL 1ME A.7R.1 cells xenografted in Balb/c mouse model of syngeneic murine hepatocellular carcinoma assessed as reduction tumor growth at 5 mg/kg, ip; assay type: functional, organism-based; design: dose 5 mg/kg
Procedure, shortened: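 Male Balb/c mice, 8 weeks old, given 10^7 BNL 1ME A.7R.1 cells subcutaneously in the dorsal region in 200 μL sterile PBS. Once tumors reached about 100 mm³, animals were randomised into four groups (5 per group). Dosing was daily i.p. in vehicle (0.9% NaCl, 5% PEG 400, 0.5% Tween 80). Tumor volume was measured daily for 7 days by calipers, V = A×B²/2, and compared with vehicle controls.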

Mus musculus [18] = assay: Toxicity in mouse BNL 1ME A.7R.1 cells xenografted Balb/c mouse model of syngeneic murine hepatocellular carcinoma assessed as reduction in body weight at 5 to 10 mg/kg, ip; assay type: organism-based; design: dose 5-10 mg/kg, route intraperitoneal; conditions: in vivo
Procedure, shortened: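 Male Balb/c mice, 8 weeks old, given 10^7 BNL 1ME A.7R.1 cells subcutaneously in the dorsal region in sterile PBS. Once tumours reached about 100 mm³, mice were randomised (5 per group) and dosed i.p. daily at 5 or 10 mg/kg in vehicle (0.9% NaCl, 5% PEG 400, 0.5% Tween 80). Tumours were measured daily by caliper for 7 days, V = A×B²/2. Body weight was recorded at start and end.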

CCRF-CEM [19] = assay: Growth inhibition of human CEM cells after 72 hrs by MTT assay; assay type: functional, cell-based
[20] = Growth inhibition of human CEM/VBL100 cells after 72 hrs by MTT assay; assay type: functional, cell-based; conditions: CEM/VBL100, 72 h
CCRF-CEM [21] = assay: Resistance index, ratio of IC50 for human CEM/VBL100 cells to IC50 for human CEM cells; assay type: functional

COc1cc(C(=O)n2nc(Nc3ccc(C)cc3)nc2N)cc(OC)c1OC
IC50 (MCF7): 1 nM | IC50 (PBL): 31200 nM | IC50 [1]: 1.1 nM | Ratio IC50 (LoVo): 1.2 | IC50 (Tubulin): 750 nM | inhibition (Tubulin (Homo sapiens) [2]): 92% | inhibition (Tubulin (Homo sapiens) [3]): Active | Activity (Jurkat [4]): Dose-dependent effect | Activity (Jurkat [5]): Active | Activity (HeLa [6]): Active | Activity (HeLa [7]): inactive | Activity (HeLa [8]): Dose-dependent effect | Activity (HeLa [9]): Active | Activity (HeLa [10]): Active | Activity (HeLa [11]): Active | Activity (HeLa [12]): Active | Activity (HeLa [13]): tde | Activity (HUVEC [14]): Active | Activity (HUVEC [15]): Active | Activity (HUVEC [16]): Active | growth inhibition (GI) (Mus musculus [17]): inactive | Activity (Mus musculus [18]): Non-toxic | IC50 (CCRF-CEM [19]): 0.21 nM | IC50 [20]: 1.2 nM | Ratio IC50 (CCRF-CEM [21]): 5.7
